Compound activity (PubChem BioAssay)
PostGolgi yeast: phenotypic screen on post-Golgi transport, primary screen; post-Golgi transport phenotypic cell assay; inhibition, % at 10 µM; hit rate 0.9% among 98,000; AID 739, 2007;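 further: yeast cells grown in 1536-well plates; yeast grown about 18 h at 30C before absorbance read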
Ecoli WT expand: growth inhibitors of wild-type E. coli, primary screen, strain BW25113, expanded library, OD600 | OD600 absorbance | growth inhibition, % at 100 µM | hit rate 0.15% among 98,000 | AID 710, 2007;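 active means growth inhibition above about 50% at one test dose, limit read from the data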;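 further: growth measured after 20 h incubation at 37 °C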
PostGolgi ctrl: growth inhibition of yeast control strain, primary screen, counter-screen for post-Golgi transport modulator project; efflux-deficient yeast background strain, growth absorbance A615, 16 h; inhibition, % at 10 µM; hit rate 5% among 98,000; AID 738, 2007
Ecoli tolC: growth inhibitors of E. coli tolC mutant, primary screen, strain BW25113 ΔtolC::kan, 384-well | hit rate 2.2% among 65,000 | AID 573, 2007 | OD615 | growth inhibition, % at 10 µM (by protocol);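 active means growth inhibition at or above a cutoff equal to the mean over every tested compound plus 3 SD, cut at about 60% in these data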;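 further: growth measured after 20 h incubation at 37 °C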
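Material: E. coli BW25113 ΔtolC::kan, tolC deletion mutant strain. Measure: percent growth inhibition. Schedule: 37 °C, 20 h exposure. Doses: single-point testing at 10 µM. Signal: A615 absorbance measurement. Buffer or medium: kanamycin-containing LB broth (50 µg/mL).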
Cav32 inh: Cav3.2 calcium influx blockers – cell-based, Fluo-4 calcium fluorescence, FDSS, MLSMR library, primary screen. Cav3.2-expressing cells; stronger effect = lower value. B-score at 10 µM. hit rate 4% among 100,000. AID 449739, 2010;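 active means single-dose well whose peak fluorescence ratio is a statistical outlier from its plate by either plate-standardised score or position-corrected B-score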
The depositor's hits bear a star; · = no result shown. Sampled rows, rich in hits. Any-hit rate of the full collection: about 8.4%. Unless noted, no stated cut-off is given here; in the data, active means inhibition above about 30%; inactive means the rest.

SMILES	PostGolgi yeast	Ecoli WT expand	PostGolgi ctrl	Ecoli tolC	Cav32 inh
CCn1cc(C(=O)NCCCOC)c(=O)c2cc(S(=O)(=O)N(C)C)ccc21	0	-6	5	-9	0.1
CS(=O)(=O)N(CC(=O)NC1CCCC1)c1cccc(F)c1	-5	4	-13	-17	1
CNC(=O)C12CCC(C)(c3nc4cc(C)c(C)cc4nc31)C2(C)C (stereo not drawn)	3	-6	25	·	0.11
Cc1cc2c3c(c1)C(C)(c1ccccc1)CC(C)(C)N3C(=O)C21C(C#N)=C(N)OC2=C1C(=O)CC(C)(C)C2 (stereo not drawn)	2	-5	13	·	-2.1
O=C(CS(=O)CC(=O)N(CC(=O)NC1CCCC1)C1CCCC1)Nc1ccc(F)cc1 (stereo not drawn)	-2	3	-1	-15	0.21
COc1ccc(CCNC(=O)CCn2c(SCC#N)nc3ccccc3c2=O)cc1OC	-5	-3	0	3	0.21
O=C(c1cnn2c1NC(c1ccc(Br)cc1)CC2C(F)(F)F)N1CCN(C23CC4CC(CC(C4)C2)C3)CC1 (stereo not drawn)	·	·	·	·	-0.012
NC(=O)CC(NC(=O)c1ccccc1)c1ccc(NCCc2ccc(F)cc2)c([N+](=O)[O-])c1 (stereo not drawn)	·	·	·	·	0.54
Cn1c(Cc2cccs2)nnc1SCC(=O)N1CCCc2ccccc21	14	-1	0	·	0.78
Cc1onc(-c2ccccc2)c1C(N)=O	4	1	42*	2	-0.12
N#Cc1nc(COc2ccccc2Cl)oc1NCc1cccnc1	59*	8	47*	·	-0.068
Cc1cc(=O)oc2cc(OCCSCCN3CCOCC3)ccc12	6	5	32*	8	-0.19
O=C(O)CCC(=O)Nc1ccc(S(=O)(=O)Nc2nccs2)cc1	·	·	·	0	0.0094
COCCN1C(=O)N[C@@H](c2cccc(C(F)(F)F)c2)[C@H](C(C)=O)[C@H]1C	·	·	·	·	1
Cc1nc(Nc2ccc(Br)cc2Br)c([N+](=O)[O-])c(=O)[nH]1	·	·	·	·	0.53
O=C(CCC(=O)OCC(=O)c1ccc(F)cc1)NC1CCCCC1	40*	6	4	·	1.2
CCN(CC)C(=O)C1CCCN(c2ccc([N+](=O)[O-])cc2/C=N/NC(=O)c2cccc(Br)c2)C1 (stereo not drawn)	2	-15	9	·	-7.2*
O=C(NC12CC3CC(CC(C3)C1)C2)N1CCN(c2nc(-c3ccccc3)cs2)CC1	2	-5	42*	·	·
COn1c(SC(C)C)nc2ccccc2c1=O	2	10	34*	·	-0.73
COCc1cc(C)nc(OCC(=O)N/N=C\c2cc(C)n(-c3cccc(C(F)(F)F)c3)c2C)c1C#N	-3	-3	2	·	-4.8*
Cc1ccc(S(=O)(=O)NC(C)C(c2cccs2)N2CCN(c3ccccc3)CC2)cc1 (stereo not drawn)	-9	-14	47*	·	-2.9
COc1ccc(N2CCN(CCNC(=O)c3cccn4c(=O)c5ccc(Cl)cc5nc34)CC2)cc1	·	·	·	2	·
Clc1ccc(CSc2nnc(-c3ccncc3)o2)cc1	2	-1	0	-1	0.42
CCOC(=O)c1c(N)sc2c(NC(C)=O)cccc12	0	8	-2	-7	1.3
Cc1c(CCC(=O)O)c(=O)oc2cc3occ(-c4ccc(F)cc4)c3cc12	-10	-9	6	100*	1.9
SMILES	PostGolgi yeast	Ecoli WT expand	PostGolgi ctrl	Ecoli tolC	Cav32 inh
Cn1c(=O)c2c(nc(CN3CCc4ccccc4C3)n2Cc2cccc(Cl)c2)n(C)c1=O	5	-4	33*	32	-4.2*
O=C1NN=C(c2ccc(Cl)cc2)CC1c1cccc(Cl)c1 (stereo not drawn)	12	6	46*	·	-2.7
O=C(CN(C(=O)CSc1nc2ccccc2o1)c1ccccc1)NC1CCCCC1	3	-8	11	·	-3*
CCOC(=O)c1cccc(NC(=O)c2cccnc2)c1	-8	0	12	-3	0.29
COCC(C)n1c(SCC(=O)NC(=O)Nc2ccc3c(c2)OCCO3)nc2ccccc2c1=O (stereo not drawn)	-3	-7	16	45	-2.2
COc1ccc(-c2nn(C)c(=O)c3ccccc23)cc1CNS(C)(=O)=O	0	-4	42*	0	1.9
CC(C)CC1(C)NC(=O)N(CCN2C(=O)c3ccccc3C2=O)C1=O (stereo not drawn)	0	5	3	-20	-0.6
COc1cccc(-c2noc(-c3cccnc3)n2)c1	-3	2	9	25	-0.27
Cc1cnc(C(=O)OCC(=O)c2csc(N3CCCCC3)n2)cn1	12	28	-2	-2	-0.2
Cc1ccc(C)c(N2CCN(C(=O)Cc3cn(C)c4ccccc34)CC2)c1	-1	-22	15	·	-5.4*
CSc1nc2nc3c(c(=O)n2[nH]1)CCCC3	3	2	6	·	0.079
Cc1ccc(S(=O)(=O)N2CCCC2)cc1S(=O)(=O)N1CCCC1	-3	5	18	-3	1.5
O=C1OCCN1C(=O)[C@H]1[C@H](c2ccc(F)cc2)C(c2ccc(F)cc2)=NN1c1ccc(Br)cc1	·	·	·	·	-0.34
Cc1ccc(NC(=O)c2nnn(-c3cc(C)cc(C)c3)c2N)cc1	-10	-10	5	67*	-3.4
COc1ccc(-c2[nH]c(-c3cccc(OC)c3)nc2SCC(=O)NCc2ccco2)cc1	-4	-23	8	67*	-3.2
Cn1c(=O)[nH]c(=O)c2c1nc(Sc1nc3ccccc3s1)n2Cc1ccccc1	3	-1	41*	-2	-1.6
CCn1c(N2CCC(Cc3ccccc3)CC2)nc2c1c(=O)[nH]c(=O)n2C	2	5	37*	20	·
COc1cccc(-c2noc(-c3cccs3)n2)c1	-1	-8	3	94*	0.013
Brc1cccc(-c2nc(-c3ccncc3)no2)c1	13	0	43*	-1	-0.49
CSc1nc(NC(C)(C)C)nc(Oc2ccc(=O)n(C)n2)n1	-16	1	-4	·	0.13
CC(CCc1ccccc1)NC(=O)C(Cc1ccccc1)NS(=O)(=O)c1cccs1 (stereo not drawn)	-1	2	20	·	-3.7
Cc1ccccc1-c1nc2ccccc2c(=O)n1/N=C/c1ccccc1[N+](=O)[O-]	0	-3	47*	·	-1.9
CC(=O)NCCc1cc2ccc(C)cc2[nH]c1=O	24	3	-2	-22	·
CC(C)(C)c1ccc(CN2C3=NCCCN3c3ccccc32)cc1	·	·	·	·	-6.3*
CCCSc1nc2sc3c(c2c(=O)[nH]1)CCN(Cc1ccccc1)C3	-3	9	0	·	-5.9*
CC1CCN(c2nc3c(c(=O)[nH]c(=O)n3C)n2Cc2ccccc2)CC1	-1	1	10	5	-0.7
